Assay outcomes as filed in PubChem BioAssay.
Rows were chosen to be rich in hits. Some 2.2% of all compounds tested hit in one or more screens of this group.
VIM-2 inhibitor – blocks Pseudomonas aeruginosa VIM-2 metallo-beta-lactamase; purified VIM-2, nitrocefin hydrolysis, epi-absorbance fluorescence; inhibition, % at 5.6 µM; 0.89% of 290,000 active; AID 1527;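 active means inhibition above the mean of all tested compounds plus 3 SD, cutoff set per screening run, cut at about 7.5% in these data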;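 further: red hydrolysis product quenches plate fluorescence so inhibitors raise well fluorescence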
PHOSPHO1 block – inhibitors of human PHOSPHO1 phosphatase. inhibition, % at 13.3 µM. AID 1565. 1.1% of 290,000 active. recombinant PHOSPHO1, absorbance phosphatase assay. Q8TCT1; in the data active means inhibition above about 60%
Target sequence (Q8TCT1 whole entry, looked up): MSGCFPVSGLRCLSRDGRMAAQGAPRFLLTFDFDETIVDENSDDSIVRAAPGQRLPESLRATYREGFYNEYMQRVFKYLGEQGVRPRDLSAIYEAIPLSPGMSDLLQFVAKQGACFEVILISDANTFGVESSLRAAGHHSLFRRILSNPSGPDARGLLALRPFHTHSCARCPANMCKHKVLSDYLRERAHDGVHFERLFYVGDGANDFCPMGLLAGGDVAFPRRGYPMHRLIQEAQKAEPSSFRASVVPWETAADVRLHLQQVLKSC
IMP-1 inh – inhibitors of Pseudomonas aeruginosa IMP-1 metallo-beta-lactamase. inhibition, % at 5.6 µM. AID 1556. 0.45% of 290,000 active. purified IMP-1, nitrocefin hydrolysis, epi-absorbance fluorescence;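 active means inhibition above the mean plus 3 SD of all compounds in the same screening run, cut at about 4.5% in these data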
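system = purified recombinant IMP-1 beta-lactamase | amount = 0.2 nM IMP-1, as dispensed | medium = HEPES buffer pH 7.1 with ZnSO4 and Brij 35 | times = 25 °C, 15 min preincubation, 25 min reaction | detection = plate fluorescence quenching by hydrolysis product, ex 480/em 530 nm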
Yeast superoxide – yeast age-related superoxide inhibition as caloric restriction mimetic | S. cerevisiae aged cells, superoxide DHE fluorescence; active compounds read low | superoxide response (% of plate mean), % at 10 µM | 0.18% of 330,000 active | AID 2690;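 active means superoxide response under a set limit, about three screen SD below normal, cut at about 65% in these data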;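 further: yeast aged for seven days with compound at 30 °C before DHE staining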
PvdQ acylase – P. aeruginosa PvdQ acylase inhibition. purified PvdQ acylase, fluorescence plate reader. inhibition, % at 10 µM. 0.063% of 340,000 active; in the data active means inhibition above about 30%, passing the limit was not always enough
Hits are given with their value.

How did COc1cc2cc(CCCOC(=O)CCCC(=O)O)oc(=O)c2cc1OC do in these assays?
Yeast superoxide: inactive; PvdQ acylase: inactive

Results for CCn1ccc2cc(OC)ccc2c1=S ?
VIM-2 inhibitor: inactive; PHOSPHO1 block: 87; IMP-1 inh: inactive; Yeast superoxide: inactive; PvdQ acylase: inactive

How did Oc1ccccc1-c1cc(-c2ccco2)[nH]n1 do in these assays?
VIM-2 inhibitor: inactive; PHOSPHO1 block: 73; IMP-1 inh: inactive; Yeast superoxide: inactive; PvdQ acylase: inactive

What do the screens show for `O=C(Nc1sc2c(c1C(=O)NC1CC1)CCCCCC2)c1ccco1`?
VIM-2 inhibitor: inactive; PHOSPHO1 block: inactive; IMP-1 inh: inactive; Yeast superoxide: inactive; PvdQ acylase: inactive

Results for COc1cc(N/C(N)=N/c2nc(C)cc(C)n2)c(OC)cc1Cl ?
VIM-2 inhibitor: inactive; PHOSPHO1 block: inactive; IMP-1 inh: inactive; Yeast superoxide: inactive; PvdQ acylase: inactive

What do the screens show for `Cc1ccc(-n2nnnc2SCC(=O)c2cc(C)n(-c3cc(C)on3)c2C)c(C)c1`?
VIM-2 inhibitor: inactive; PHOSPHO1 block: 75.4; IMP-1 inh: inactive; Yeast superoxide: inactive; PvdQ acylase: inactive

Results for O=C(NCCOc1ccccc1)c1ccc2c(c1)S(=O)(=O)c1cc(Cl)ccc1C2=O ?
Yeast superoxide: inactive; PvdQ acylase: inactive

What do the screens show for `CC(=O)c1c(N2CCN(c3cccc(Cl)c3)CC2)nc(=S)n(-c2ccccc2)c1C`?
VIM-2 inhibitor: inactive; PHOSPHO1 block: inactive; IMP-1 inh: inactive; Yeast superoxide: inactive; PvdQ acylase: inactive

What do the screens show for `FC(F)(F)c1cc(-c2ccccc2)nc(N2CCOCC2)n1`?
VIM-2 inhibitor: inactive; PHOSPHO1 block: 74; IMP-1 inh: inactive; Yeast superoxide: inactive; PvdQ acylase: inactive

How did CS(=O)(=O)N1CCN(c2ccc(NC(=O)c3cc4ccccc4o3)cc2)CC1 do in these assays?
VIM-2 inhibitor: inactive; IMP-1 inh: inactive; Yeast superoxide: inactive; PvdQ acylase: inactive

Results for O=C(O)C1Nc2c(O)cc(Cl)c([N+](=O)[O-])c2C2C=CCC12 (configuration not stated) ?
VIM-2 inhibitor: inactive; PHOSPHO1 block: inactive; IMP-1 inh: inactive; Yeast superoxide: inactive; PvdQ acylase: inactive

How did O=C(C1CCN(c2ncnc3c2sc2cccc(F)c23)CC1)N1CCOCC1 do in these assays?
VIM-2 inhibitor: 11; PHOSPHO1 block: inactive; IMP-1 inh: inactive; Yeast superoxide: inactive; PvdQ acylase: inactive

How did CCCOc1ccc(CNC(=O)C2CCN(C(=O)N3CCOc4ccccc43)CC2)cc1 do in these assays?
VIM-2 inhibitor: inactive; PHOSPHO1 block: inactive; IMP-1 inh: inactive; Yeast superoxide: inactive; PvdQ acylase: inactive

What do the screens show for `CCCC(=O)N(c1ccc2oc(=O)sc2c1)S(=O)(=O)c1cccs1`?
VIM-2 inhibitor: inactive; PHOSPHO1 block: 95; IMP-1 inh: inactive; Yeast superoxide: inactive; PvdQ acylase: inactive

Results for COCCNC(=O)c1nn2c(C(F)(F)F)cc(-c3ccccc3)nc2c1Cl ?
VIM-2 inhibitor: inactive; PHOSPHO1 block: inactive; IMP-1 inh: inactive; Yeast superoxide: inactive; PvdQ acylase: inactive

What do the screens show for `CCN=c1scc(-c2ccco2)n1/N=C/c1ccc(O)cc1`?
VIM-2 inhibitor: inactive; PHOSPHO1 block: 80.4; IMP-1 inh: inactive; Yeast superoxide: inactive; PvdQ acylase: inactive

Results for COc1ccccc1CN(C)C(=O)COC(=O)c1cc(C)oc1C ?
PvdQ acylase: inactive

How did CC(C)(C)NC(=O)c1cc(Cl)ccc1[N+](=O)[O-] do in these assays?
VIM-2 inhibitor: inactive; PHOSPHO1 block: inactive; IMP-1 inh: inactive; Yeast superoxide: inactive; PvdQ acylase: 36.2

What do the screens show for `CCc1ccccc1-n1c(-c2ccncc2)n[nH]c1=S`?
VIM-2 inhibitor: inactive; PHOSPHO1 block: 90.0; IMP-1 inh: inactive; Yeast superoxide: inactive; PvdQ acylase: inactive

What do the screens show for `CC(=O)Nc1ccc(NC(=O)CC2(CC(=O)N3CCOCC3)CCCC2)cc1`?
PvdQ acylase: inactive

How did CCOCCCNC(=S)Nc1ccc(S(N)(=O)=O)cc1 do in these assays?
VIM-2 inhibitor: inactive; PHOSPHO1 block: 87.9; IMP-1 inh: inactive; Yeast superoxide: inactive; PvdQ acylase: inactive

How did O=C(O)c1ccc(S(=O)(=O)c2ccc3c(c2)C(=O)N(NC(=O)c2ccccc2)C3=O)cc1 do in these assays?
VIM-2 inhibitor: inactive; PHOSPHO1 block: inactive; IMP-1 inh: 5.1; Yeast superoxide: inactive; PvdQ acylase: inactive
